Experimental findings from ChEMBL document CHEMBL3112517, “Identification of dihydrostilbenes in Pholidota chinensis as a new scaffold for GABAA receptor modulators” (Bioorg Med Chem, 2014) are described below.

Common to all, as to type: cell-based
The species named for experiment [1] is Rattus norvegicus. Briefly: Allosteric modulation of rat GABAA alpha1beta2gamma2S receptor expressed in Xenopus laevis oocytes assessed as potentiation of GABA-induced chloride ion current at holding potential -70 mV at 100 uM by two-microelectrode voltage clamp assay relative to GABA-treated control. In outline: (§1)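 Stage V–VI Xenopus laevis oocytes were injected with 50 nL of rat α1, β2 and γ2S cRNA mixed 1:1:10 (about 300–3000 pg/nL per subunit), stored at 18 °C in ND96, and recorded on days 1–5. Two-electrode clamp was at −70 mV in pH 7.4 HEPES bath. Compound was applied by fast perfusion with GABA EC3–10, in 1% DMSO final. Enhancement = I(GABA+Comp)/IGABA − 1.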

Experiment [2] is filed under the species Rattus norvegicus. Briefly: Modulation of rat GABAA alpha1beta2gamma2S receptor expressed in Xenopus laevis oocytes assessed as potentiation of EC5 to 10 GABA-induced chloride ion current at holding potential -70 mV at 1 uM by two-microelectrode voltage clamp assay relative to GABA-treated control. Summed up: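 Stage V–VI oocytes injected with rat α1, β2 and γ2S cRNAs (1:1:10), kept at 18 °C in ND96 and recorded 1–5 days later at −70 mV. Bath: 90 mM NaCl, 1 mM KCl, 1 mM MgCl2, 1 mM CaCl2, 5 mM HEPES, pH 7.4. Compound from 100 mM DMSO stock co-applied with GABA EC3–10 by fast perfusion, final DMSO 1%. Enhancement = I(GABA+comp)/IGABA − 1.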

For experiment [3], the species on record is Rattus norvegicus. Briefly: Agonist activity rat GABAA alpha1beta2gamma2S receptor expressed in Xenopus laevis oocytes assessed as potentiation of GABA-induced chloride ion current at holding potential -70 mV at <100 uM compound treated prior to GABA challenge by two-microelectrode voltage clamp assay.
Experiment [4] is described as follows: (§2) Allosteric modulation of rat GABAA alpha1beta2gamma2S receptor expressed in Xenopus laevis oocytes assessed as potentiation of EC3 to 10 GABA-induced chloride ion current at holding potential -70 mV by two-microelectrode voltage clamp assay. Summed up:
as §1

For experiment [5], the species on record is Rattus norvegicus. Described as §2. Summed up:
as §1

For experiment [6], the species on record is Rattus norvegicus. Briefly: Allosteric modulation of rat GABAA alpha1beta2gamma2S receptor expressed in Xenopus laevis oocytes assessed as potentiation of EC3 to 10 GABA-induced chloride ion current at holding potential -70 mV at 1 to 300 uM by two-microelectrode voltage clamp assay relative to GABA-treated control. In outline: as §1
The species named for experiment [7] is Rattus norvegicus. Kind of experiment: Allosteric modulation of rat GABAA alpha1beta2gamma2S receptor expressed in Xenopus laevis oocytes assessed as potentiation of EC3 to 10 GABA-induced chloride ion current at holding potential -70 mV at 500 uM by two-microelectrode voltage clamp assay relative to GABA-treated control. In outline:
as §1

Active and inactive are the calls of the source. The rule behind the calls is not given here.

For the molecule `Oc1ccc(CCc2cc(O)cc(O)c2)cc1`, the Activity in experiment [1] worked out at 162%.
For `Oc1cc(O)cc(CCc2ccc(O)cc2O)c1`, the Activity in experiment [1] turned out to be 44.1%.
On to `CC(=O)Oc1ccc(CCc2cc(OC(C)=O)cc(OC(C)=O)c2)cc1`, for which the Activity in experiment [1] worked out at 228%.
As for `C(=C/c1ccccc1)/c1ccccc1`, the Activity in experiment [1] was determined as 12.6%.
As for `CN1C(=O)CN=C(c2ccccc2)c2cc(Cl)ccc21`, in experiment [2], the Activity turned out to be 231%.
On to `Br[C@H](c1ccccc1)[C@@H](Br)c1ccccc1`, for which, in experiment [1], the Activity was -12.9%.
With `C(=C\c1ccccc1)/c1ccccc1`, the Activity in experiment [1] was -11.3%.
`Oc1cc(O)cc(/C=C/c2ccc(O)c(O)c2)c1`: the Activity in experiment [1] was -35.4%.
For `COc1ccc(CCc2ccc(OC)cc2)cc1`, in experiment [1], the Activity is -20.9%.
As for `Oc1ccc(/C=C/c2cc(O)cc(O)c2)cc1`, the Activity in experiment [1] amounted to 122%.
With `c1ccc(CC(c2ccccc2)c2ccccc2)cc1`, the Activity in experiment [1] stood at 51.6%.
For the molecule `COc1ccc(/C=C/c2ccc(OC)cc2)cc1`, the Activity in experiment [1] was -24.8%.
Take `COc1cc(/C=C/c2ccc(O)cc2)cc(OC)c1`: the Activity in experiment [1] came out at 212%.
Consider `COc1cc(CCc2ccc(OC)c(OC)c2)cc(OC)c1`, for which the outcome in experiment [3] was inactive. Moreover, the EC50 in experiment [4] turned out to be 20.2 µM. For the same molecule, the figures for the Activity entry in experiment [5] and in experiment [1] were “Dose-dependent effect” and 544%, respectively. The Imax in experiment [6] came out at 871%.
`COc1cc(O)cc(/C=C\c2cccc(O)c2)c1`: the Imax in experiment [7] stood at 787%. Further, the result in experiment [3] was inactive. Also, the EC50 in experiment [4] amounted to 176 µM. For the same molecule, the figures for the Activity entry in experiment [5] and in experiment [1] were “Dose-dependent effect” and 192%, respectively.
Regarding `COc1ccc(/C=C/c2ccccc2F)cc1`, the Activity in experiment [1] was -22.9%.
Turning to `COc1ccc(CCc2ccccc2F)cc1`, the Activity in experiment [1] was -16.8%.
For `COc1cc(/C=C/c2ccc(OC)c(OC)c2)cc(OC)c1`, the Activity in experiment [1] came out at 101%.
Take `c1ccc(CCc2ccccc2)cc1`: the Activity in experiment [1] came out at 8.3%.
On to `CC(=O)Oc1ccc(/C=C/c2cc(OC(C)=O)cc(OC(C)=O)c2)cc1`, for which the Activity in experiment [1] amounted to 123%.
The same measure, in the same setting: then `C(=C(c1ccccc1)c1ccccc1)c1ccccc1`, with -7.3%.
As to `Oc1cc(O)cc(/C=C/c2ccc(O)cc2O)c1`, the Activity in experiment [1] was -19.7%.
In the case of `Oc1cc(O)cc(CCc2ccc(O)c(O)c2)c1`, the Activity in experiment [1] is 86.3%.

For orientation: EC50 means the concentration at which the effect is half-maximal.
